Laboratory results taken from paper PMC2555998 (The Journal of Biological Chemistry, 2008).
Where no end group is shown, it is not given here.

Tests used:
TA-CaM = conditions: cited from earlier work
[1] = Ca^2+ dissociation kinetics of CaM and mutant CaMs without peptide; type: binding; conditions: no peptide; calibration of ΔRF per site
Procedure, shortened: (§1)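 Human liver wild-type CaM and the EF-hand mutants CaM12 (D22A/D58A) and CaM34 (D95A/D131A) were expressed in E. coli and HPLC-purified, EGTA-free. In stopped flow, 90 µM quin 2 with no added Ca2+ was mixed with 3 µM CaM or CaM·peptide in 50 µM Ca2+ buffer (mixing-chamber concentrations). Buffer was 50 mM K+-PIPES pH 7.0, 100 mM KCl, 2 mM MgCl2.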

[2] = cited from earlier work
CaM34 (D95A/D131A CaM) = CaM34 (D95A/D131A CaM) (Homo sapiens, UniProt P0DP23, D132A/D96A); assay: Ca^2+ dissociation kinetics of CaM34 complexes with Cx32 peptides; type: binding; conditions: Table 3, CaM34 + C-terminal peptide, n = 2; for k2 (EF2, N-terminal CaM lobe): 10 μM peptide, 21 °C, mean ± S.D.
AEDANS-T34C/T110C-CaM = AEDANS-T34C/T110C-CaM (Homo sapiens, UniProt P0DP23, T111C/T35C); assay: Equilibrium fluorescence titration of AEDANS-T34C/T110C-CaM with Cx32 208–226; type: binding
CaM12 (D22A/D58A CaM) = CaM12 (D22A/D58A CaM) (Homo sapiens, UniProt P0DP23, D23A/D59A); assay: Ca^2+ dissociation kinetics of CaM12 complexes with Cx32 peptides; type: binding; conditions: n = 1; for k4 (EF4, C-terminal CaM lobe) / relative amplitude A3 (EF3) / relative amplitude A4 (EF4): Table 3, CaM12 + C-terminal peptide; for k4 (EF4, C-terminal CaM lobe): 21 °C
Procedure, shortened: as §1

DA-CaM [3] = molecular target: T1, DA-CaM (Homo sapiens, UniProt P0DP23, T111C/T35C); assay: Conformation of CaM in peptide complexes: donor quenching of DA-CaM; type: binding; conditions: 433 nM DA-CaM, 0.5 mM CaCl2; further addition of 4.4 μM peptide
Procedure, shortened: (§2)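 DA-CaM was made from T34C/T110C CaM randomly labeled with IAEDANS (donor) and DDP (quencher), then HPLC-fractionated into lobe-specific labeled species. Equilibrium titration used increasing peptide concentrations on a spectrofluorimeter. Donor quenching indicated CaM compactness in the complex, and Kd came from fitting the binding data.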

CaM = CaM (Homo sapiens, UniProt P0DP23); assay: Ca^2+ dissociation kinetics of CaM complexes with Cx32 peptides; type: binding; conditions: for relative amplitude A1 (EF1) / relative amplitude A2 (EF2) / relative amplitude A3 (EF3) / relative amplitude A4 (EF4): Table 3, CaM + C-terminal peptide, n = 3 (208-226), 2 (208-227)
Procedure, shortened: as §1

DA-CaM [4] = molecular target: T1, DA-CaM; assay: Equilibrium fluorescence titration of DA-CaM with Cx32 1–19; type: binding
Procedure, shortened: as §2

Substance | k2 (EF2, N-terminal CaM lobe) (CaM34 (D95A/D131A CaM)) [s⁻¹] | k4 (EF4, C-terminal CaM lobe) (CaM12 (D22A/D58A CaM); 10 μM peptide) [s⁻¹] | relative amplitude A3 (EF3) (CaM12 (D22A/D58A CaM)) | relative amplitude A4 (EF4) (CaM12 (D22A/D58A CaM)) | relative amplitude A1 (EF1) (CaM) | relative amplitude A2 (EF2) (CaM) | relative amplitude A3 (EF3) (CaM) | relative amplitude A4 (EF4) (CaM) | also measured
Cx32 216–230: peptide representing residues 216–230 of the Cx32 C-terminal tail (ACARRAQRRSNPPSR; UniProt P08034 216-230, looked up, fragment) |  |  |  |  |  |  |  |  | relative affinity for CaM, in words (TA-CaM; compared with 208–226 peptide): higher affinity than the 208–226 peptide
calmodulin [CaM] |  |  |  |  |  |  |  |  | ΔRF of two measurable (C-lobe) sites [1]: 0.08; higher Ca^2+ affinity of the C-terminal lobe of apo CaM (fold) ([2]; Ca^2+-free (apo) CaM, C-lobe vs N-lobe): about 5 fold; Ca^2+ dissociation from the two N-terminal lobe sites, estimated ([2]; no peptide): ~1000 s^–1
EVVYLIIRACARRAQRRSN [Cx32 208–226] | 173 ± 0.4 | 1.6 ± 0.1 | 1 | 1 | 1 | 1 | 1 | 1 | Kd (AEDANS-T34C/T110C-CaM): 3450 ± 1090 nM; increase in fluorescence on peptide binding (fold) (AEDANS-T34C/T110C-CaM; donor-only labeled probe AEDANS-T34C/T110C-CaM): 2.5 fold; donor AEDANS fluorescence on increasing the peptide concentration (DA-CaM [3]): a blue shift was seen in the donor AEDANS fluorescence
MNWTGLYTLLSGVNRHSTA [Cx32 1–19] |  |  |  |  |  |  |  |  | Kd (DA-CaM [4]): 1140 ± 100 nM
Cx32 1–21: peptide, consisting of residues 1–21, which represents the N-terminal tail CaM-binding domain of Cx32 |  |  |  |  |  |  |  |  | Kd (TA-CaM; TA-CaM (Lys75-modified fluorescent CaM), Ca^2+-dependent): 27 nM
Ac-EVVYLIIRACARRAQRRSNP-NH2 [Cx32 208–227] | 169 ± 5.6 | 3.1 ± 0.1 | 0.5 | 1 | 0.5 | 1.5 | 1 | 1 | relative amplitude A1 (EF1) (CaM34 (D95A/D131A CaM)): 0.5; relative amplitude A2 (EF2) (CaM34 (D95A/D131A CaM)): 1; rate constant for both C-lobe EF hands of CaM12·peptide complex (CaM12 (D22A/D58A CaM); 10 μM peptide): 3.1 ± 0.1 s^–1; involvement of the N-lobe EF hand binding (CaM; CaM complex, 10 μM peptide): 50%; relative affinity for CaM, in words (CaM; compared with 208–226 peptide): higher affinity for CaM than the 208–226 peptide
